Assay results taken from ChEMBL document CHEMBL3860061, “A Novel Parkinson's Disease Drug Candidate with Potent Anti-neuroinflammatory Effects through the Src Signaling Pathway” (J Med Chem, 2016).
Activity calls are given as the source filed them. The rule behind the calls is not given here.

Legend:
Mus musculus [1] = test: In vivo inhibition of Src in MPTP/probenecid-induced chronic C57/BL mouse Parkinson's disease model assessed as effect on NOS1 expression level in midbrain at 5 to 20 mg/kg co-administered with L-DOPA once in a day for 7 weeks post 10 doses of MPTP for 5 weeks by Western blot analysis; assay type: functional, organism-based
Mus musculus [2] = test: Effect on Src protein expression level in midbrain of MPTP/probenecid-induced chronic C57/BL mouse Parkinson's disease model at 5 to 20 mg/kg dosed once daily for 7 weeks post 10 doses of MPTP/probenecid for 5 weeks by Western blot analysis; assay type: functional, organism-based
[3] = Drug uptake in ICR mouse plasma at 50 mg/kg, ig after 5 mins by LC/MS/MS analysis; assay type: ADME, organism-based; conditions: in vivo, po
Mus musculus [4] = test: (§1) Antineuro-inflammatrory activity in MPTP/probenecid-induced chronic C57/BL mouse Parkinson's disease model assessed as decrease in TNF-alpha level in midbrain at 10 to 20 mg/kg dosed once daily for 7 weeks post 10 doses of MPTP/probenecid for 5 weeks measured after last MPTP/probenecid dose by ELISA; assay type: functional, organism-based
Method in brief: (§2)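 Male C57/BL mice (22–25 g) received 10 doses of MPTP hydrochloride (25 mg/kg in saline, s.c.) plus probenecid (250 mg/kg in DMSO, i.p.) over 5 weeks. Only mice failing the rotarod afterwards were randomised to agent (5, 10, 20 mg/kg) or L-DOPA 20 mg/kg in 0.5% CMC-Na, once daily for 7 weeks. Midbrain lysate in non-denaturing buffer with protease inhibitor; IL-1β or TNF-α by ELISA, n = 6.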

Mus musculus [5] = test: Effect on ROCK1 protein expression level in midbrain of MPTP/probenecid-induced chronic C57/BL mouse Parkinson's disease model at 5 to 20 mg/kg dosed once daily for 7 weeks post 10 doses of MPTP/probenecid for 5 weeks by Western blot analysis; assay type: functional, organism-based
Mus musculus [6] = test: Neuroprotective activity in MPTP-induced subacute C57/BL mouse Parkinson's disease model assessed as reversal of decline of TH-positive neuron levels in substantia nigra at 10 to 20 mg/kg […] dosed 30 mins prior to each MPTP injection for 5 days and administered continuously for 7 days post last MPTP dose by 3,3'-diaminobenzidine staining based light microscopic analysis; assay type: functional, organism-based
Method in brief: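 Sub-acute MPTP model (30 mg/kg i.p. × 5 days) with agent (5–20 mg/kg) or L-DOPA pre-dosing and 7 days of continued dosing. Fixed brains cut at 40 µm on a freezing microtome; coronal nigral sections stained with anti-TH and DAB/peroxide; TH-positive cells counted blind by light microscopy.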

Mus musculus [7] = test: Antineuro-inflammatrory activity in MPTP-induced subacute C57/BL mouse Parkinson's disease model assessed as decrease in TNF-alpha levels in midbrain at 10 to 20 mg/kg […] dosed 30 mins prior to each MPTP injection for 5 days and administered continuously for 7 days post last MPTP dose measured on day 12 post last dose by ELISA; assay type: functional, organism-based
Mus musculus [8] = test: Hepatotoxicity in ICR mouse at 250 to 1000 mg/kg administered through oral gavage for 14 consecutive days; assay type: toxicity, organism-based; conditions: in vivo
Method in brief: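 Mice dosed by oral gavage at 250, 500 and 1000 mg/kg for 14 consecutive days. General condition monitored throughout; liver and kidney clinical chemistry assessed.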

Mus musculus [9] = test: as §1, with “decrease in IL-1beta level in” for “decrease in TNF-alpha level in”, “MPTP/probenecid dose for 5 weeks by ELISA” for “MPTP/probenecid dose by ELISA”; assay type: functional, organism-based; method in brief: as §2
Mus musculus [10] = test: Effect on ROCK1 protein expression level in midbrain of MPTP/probenecid-induced chronic C57/BL mouse Parkinson's disease model at 5 to 20 mg/kg dosed once daily for 7 weeks post 10 doses of MPTP/probenecid for 5 weeks by iTRAQ-labelled 2D-LC/MS/MS analysis; assay type: functional, organism-based
Mus musculus [11] = test: In vivo inhibition of Src in MPTP/probenecid-induced chronic C57/BL mouse Parkinson's disease model assessed as effect on PTEN expression level in midbrain at 5 to 20 mg/kg dosed once daily for 7 weeks post 10 doses of MPTP/probenecid for 5 weeks by iTRAQ-labelled 2D-LC/MS/MS analysis; assay type: functional, organism-based
[12] = biological target: Proto-oncogene tyrosine-protein kinase Src (Mus musculus, UniProt P05480); test: Inhibition of Src in mouse BV2 cells assessed as suppression of LPS-induced NO release preincubated for 1 hr followed by LPS addition measured after 24 hrs by Griess assay; assay type: cell-based, BV-2
Method in brief: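 BV-2 cells in DMEM/10% FBS, plated at 5×10^3 per well. After 24 h, treated at 100, 50, 10, 5, 1 and 0.1 µM; 1 h later LPS 300 ng/mL added. After another 24 h, nitrite in the medium measured by Griess assay.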

Mus musculus [13] = test: In vivo inhibition of Src in MPTP/probenecid-induced chronic C57/BL mouse Parkinson's disease model assessed as effect on PTEN expression level in midbrain at 5 to 20 mg/kg co-administered with L-DOPA once in a day for 7 weeks post 10 doses of MPTP for 5 weeks by Western blot analysis; assay type: functional, organism-based
[14] = biological target: Proto-oncogene tyrosine-protein kinase Src (Rattus norvegicus) (UniProt Q9WUD9); test: Inhibition of Src in Sprague-Dawley rat primary mixed mesecephalic neuron/glial cells assessed as suppression of LPS-induced IL-1beta expression at 10 uM preincubated for 1 hr followed by LPS challenge measured after 5 hrs by ELISA
Method in brief: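 Mixed mesencephalic neuron/glia cultures from E14 Sprague-Dawley rats, used at 7 days. Agent at 10 µM added 1 h before LPS 100 ng/mL; IL-1β and TNF-α in medium measured by ELISA after 5 h, n = 6.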

[15] = biological target: Proto-oncogene tyrosine-protein kinase Src (Rattus norvegicus) (UniProt Q9WUD9); test: Inhibition of Src in Sprague-Dawley rat primary mixed mesecephalic neuron/glial cells assessed as suppression of LPS-induced microglia activation by measuring Iba-1 expression at 10 uM preincubated for 1 hr followed by LPS challenge measured after 24 hrs
[16] = Toxicity in ICR mouse assessed as mortality administered through oral gavage; assay type: organism-based; conditions: in vivo
Mus musculus [17] = test: In vivo inhibition of Src in MPTP/probenecid-induced chronic C57/BL mouse Parkinson's disease model assessed as effect on Akt expression level in midbrain at 5 to 20 mg/kg […] once in a day for 7 weeks post 10 doses of MPTP for 5 weeks by Western blot analysis; assay type: functional, organism-based
Mus musculus [18] = test: Neuroprotective activity in alpha-syn A53T transgenic B6C3H mouse assessed as improvement in motor behavior at 5 to 20 mg/kg dosed once daily for 12 consecutive weeks by pole test; assay type: functional, organism-based
Mus musculus [19] = test: Antineuro-inflammatrory activity in alpha-syn A53T transgenic B6C3H mouse assessed as decrease in TNF-alpha level in midbrain at 10 to 20 mg/kg dosed once daily for 12 consecutive weeks by ELISA; assay type: functional, organism-based
Method in brief: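 Male B6;C3H mice expressing mutant α-syn (A53T), from 4 months old, given agent (5, 10, 20 mg/kg) or L-DOPA 20 mg/kg in 0.5% CMC-Na once daily for 12 weeks. Wild-type controls received vehicle. Midbrain homogenised in non-denaturing lysis buffer with protease inhibitor; IL-1β or TNF-α measured by ELISA, n = 6, mean ± SD.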

Chain of Proto-oncogene tyrosine-protein kinase Src (Rattus norvegicus) (Q9WUD9 2-536 limits assumed): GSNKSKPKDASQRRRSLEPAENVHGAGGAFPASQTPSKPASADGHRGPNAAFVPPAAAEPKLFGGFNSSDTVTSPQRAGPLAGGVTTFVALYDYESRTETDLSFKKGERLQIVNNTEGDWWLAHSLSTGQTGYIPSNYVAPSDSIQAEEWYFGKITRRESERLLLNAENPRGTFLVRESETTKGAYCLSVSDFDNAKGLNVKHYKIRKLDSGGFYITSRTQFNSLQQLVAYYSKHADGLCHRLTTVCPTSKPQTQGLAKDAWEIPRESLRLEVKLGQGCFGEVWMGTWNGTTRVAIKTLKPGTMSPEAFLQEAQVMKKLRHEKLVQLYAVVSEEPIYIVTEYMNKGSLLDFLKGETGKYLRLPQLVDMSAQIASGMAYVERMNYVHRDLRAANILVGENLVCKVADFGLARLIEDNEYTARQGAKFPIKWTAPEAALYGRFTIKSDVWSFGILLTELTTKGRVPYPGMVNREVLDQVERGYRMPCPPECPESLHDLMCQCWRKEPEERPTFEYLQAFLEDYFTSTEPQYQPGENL
Chain of Proto-oncogene tyrosine-protein kinase Src (P05480 2-535 limits assumed): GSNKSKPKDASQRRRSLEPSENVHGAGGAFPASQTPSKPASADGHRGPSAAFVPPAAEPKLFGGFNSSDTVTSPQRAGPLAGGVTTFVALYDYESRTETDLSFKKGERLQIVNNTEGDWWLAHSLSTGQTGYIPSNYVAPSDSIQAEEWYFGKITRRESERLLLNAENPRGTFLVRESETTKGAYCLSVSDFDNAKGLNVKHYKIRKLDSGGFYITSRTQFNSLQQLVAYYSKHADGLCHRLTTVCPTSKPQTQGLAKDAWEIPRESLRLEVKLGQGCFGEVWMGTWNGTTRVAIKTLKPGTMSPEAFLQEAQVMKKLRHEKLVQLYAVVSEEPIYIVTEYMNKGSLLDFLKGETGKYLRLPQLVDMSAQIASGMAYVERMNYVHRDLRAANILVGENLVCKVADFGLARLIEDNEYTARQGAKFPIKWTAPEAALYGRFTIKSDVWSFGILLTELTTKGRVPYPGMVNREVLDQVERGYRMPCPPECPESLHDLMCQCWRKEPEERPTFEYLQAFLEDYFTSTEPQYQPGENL

In the case of COc1cc(OC)c(CN[C@@H](CO)C(=O)O)c(OC)c1, the inhibition (Mus musculus [1]) is reported as “Active”, the Activity (Mus musculus [2]) is reported as “Active” and the Drug uptake [3] is reported as “Active”. The Activity (Mus musculus [4]) was “Active”, the Activity (Mus musculus [5]) was “Active” and the Activity (Mus musculus [6]) was “Active”. The Activity (Mus musculus [7]) was “Active”, the Activity (Mus musculus [8]) was “Non-Toxic” and the Activity (Mus musculus [9]) was “Active”. The Activity (Mus musculus [10]) was “Active”, the inhibition (Mus musculus [11]) was “Active” and the IC50 [12] was 6.6 µM. For the same compound, the inhibition (Mus musculus [13]) was “Active”, the inhibition [14] was “Active” and the inhibition [15] was “Active”. The LD50 [16] was over 5000 mg/kg, the inhibition (Mus musculus [17]) was “Active” and the Activity (Mus musculus [18]) was “Active”. For the same compound, the Activity (Mus musculus [19]) was “Active”.
